Test [1] deals with T1, Matrix metalloproteinase-9 (Homo sapiens, UniProt P14780).
For a further test, the system named is THP-1. The test can be described thus: Inhibition of LPS-stimulated TNFalpha production in human THP1 cells at 3 uM by ELISA. It counts as functional.
The target in test [2] is T2, Interstitial collagenase (Homo sapiens, UniProt P03956).
Test [3] deals with T3, Disintegrin and metalloproteinase domain-containing protein 17 (Homo sapiens, UniProt P78536).
The target in test [4] is T4, Collagenase 3 (Homo sapiens, UniProt P45452).
Test [5] concerns the target T2, Interstitial collagenase. Kind of test: Inhibition of MMP1 at 10 uM. A digest of the protocol: (§1)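 Cell-free assay on isolated enzyme (MMP-1, MMP-9, MMP-13 or TACE). Percent inhibition was read at a single 10 μM inhibitor concentration, with samples run in triplicate and the mean reported. Full dose-response curves were generated only where inhibition at 10 μM reached 60%.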

Test [6] concerns the target T1, Matrix metalloproteinase-9. Kind of test: Inhibition of MMP9 at 10 uM. A digest of the protocol:
as §1

Test [7] concerns the target T4, Collagenase 3. The test can be described thus: Inhibition of MMP13 at 10 uM. A digest of the protocol:
as §1

Test [8] relates to Mus musculus. Kind of test: Inhibition of LPS-stimulated TNFalpha production in mouse model at 10 mg/kg, po. It counts as functional, organism-based. On the set-up: dose 10 mg/kg. The method in brief:
(§2)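 Mice received the compound orally. LPS was injected 30 min after dosing. Blood was drawn 1 h after LPS, and serum TNF-α was measured by ELISA. Results are expressed as % inhibition of LPS-induced TNF-α.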

For test [9], the system named is Mus musculus. Kind of test: Inhibition of LPS-stimulated TNFalpha production in mouse model at 100 mg/kg, po at 1 hrs. It is filed as functional. The method in brief:
as §2

For test [10], the system named is Mus musculus. The test can be described thus: Inhibition of LPS-stimulated TNFalpha production in mouse model at 100 mg/kg, po at 12 hrs. It is filed as functional.
Test [11] concerns the target T3, Disintegrin and metalloproteinase domain-containing protein 17. The test can be described thus: Inhibition of TACE at 10 uM. A digest of the protocol: as §1
The subject of test [12] is Mus musculus. Kind of test: Inhibition of LPS-stimulated TNFalpha production in mouse model at 10 mg/kg, po at 12 hrs. On the set-up: dose 10 mg/kg. It counts as functional, organism-based.
Test [13] concerns Mus musculus. Kind of test: Inhibition of LPS-stimulated TNFalpha production in mouse model at 10 mg/kg, po at 1 hrs. It is filed as functional. A digest of the protocol:
as §2

Calls of active or inactive are those of the source. No cut-off for these calls is given here. Some results are limits rather than exact numbers.

T2 sequence (P03956 whole entry, the tested form may be a part): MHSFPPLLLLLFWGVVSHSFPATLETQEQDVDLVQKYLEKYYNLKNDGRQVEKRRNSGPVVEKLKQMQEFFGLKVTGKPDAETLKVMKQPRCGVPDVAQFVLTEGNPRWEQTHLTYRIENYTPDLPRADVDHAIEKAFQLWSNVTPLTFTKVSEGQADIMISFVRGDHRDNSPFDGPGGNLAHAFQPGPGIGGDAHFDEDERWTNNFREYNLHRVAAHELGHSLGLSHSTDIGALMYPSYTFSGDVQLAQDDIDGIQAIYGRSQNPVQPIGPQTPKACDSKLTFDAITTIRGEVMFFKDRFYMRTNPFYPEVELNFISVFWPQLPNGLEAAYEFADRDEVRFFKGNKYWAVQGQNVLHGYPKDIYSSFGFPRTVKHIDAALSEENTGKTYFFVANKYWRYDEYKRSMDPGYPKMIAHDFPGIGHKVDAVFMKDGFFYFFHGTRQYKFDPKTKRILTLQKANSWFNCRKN
T1 sequence (P14780 whole entry): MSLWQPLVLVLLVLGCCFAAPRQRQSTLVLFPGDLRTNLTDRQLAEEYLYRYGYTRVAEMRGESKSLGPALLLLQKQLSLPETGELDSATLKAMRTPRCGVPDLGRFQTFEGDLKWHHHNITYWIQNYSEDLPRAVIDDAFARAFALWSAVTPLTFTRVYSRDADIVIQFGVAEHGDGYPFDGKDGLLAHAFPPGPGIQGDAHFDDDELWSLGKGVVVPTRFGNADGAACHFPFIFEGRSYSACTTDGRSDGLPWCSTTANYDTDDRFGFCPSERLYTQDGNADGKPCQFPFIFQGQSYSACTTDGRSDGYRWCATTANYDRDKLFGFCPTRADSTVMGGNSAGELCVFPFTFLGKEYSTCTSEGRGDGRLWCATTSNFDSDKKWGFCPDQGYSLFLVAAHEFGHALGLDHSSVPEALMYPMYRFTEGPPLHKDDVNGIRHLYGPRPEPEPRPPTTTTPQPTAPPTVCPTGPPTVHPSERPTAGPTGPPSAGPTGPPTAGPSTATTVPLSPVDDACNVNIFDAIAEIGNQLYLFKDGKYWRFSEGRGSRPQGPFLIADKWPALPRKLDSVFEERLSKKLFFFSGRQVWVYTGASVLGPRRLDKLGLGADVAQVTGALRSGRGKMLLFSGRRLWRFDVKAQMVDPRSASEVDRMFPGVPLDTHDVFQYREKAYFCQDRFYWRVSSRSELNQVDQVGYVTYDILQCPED
T3 sequence (P78536 whole entry, the tested form may be a part): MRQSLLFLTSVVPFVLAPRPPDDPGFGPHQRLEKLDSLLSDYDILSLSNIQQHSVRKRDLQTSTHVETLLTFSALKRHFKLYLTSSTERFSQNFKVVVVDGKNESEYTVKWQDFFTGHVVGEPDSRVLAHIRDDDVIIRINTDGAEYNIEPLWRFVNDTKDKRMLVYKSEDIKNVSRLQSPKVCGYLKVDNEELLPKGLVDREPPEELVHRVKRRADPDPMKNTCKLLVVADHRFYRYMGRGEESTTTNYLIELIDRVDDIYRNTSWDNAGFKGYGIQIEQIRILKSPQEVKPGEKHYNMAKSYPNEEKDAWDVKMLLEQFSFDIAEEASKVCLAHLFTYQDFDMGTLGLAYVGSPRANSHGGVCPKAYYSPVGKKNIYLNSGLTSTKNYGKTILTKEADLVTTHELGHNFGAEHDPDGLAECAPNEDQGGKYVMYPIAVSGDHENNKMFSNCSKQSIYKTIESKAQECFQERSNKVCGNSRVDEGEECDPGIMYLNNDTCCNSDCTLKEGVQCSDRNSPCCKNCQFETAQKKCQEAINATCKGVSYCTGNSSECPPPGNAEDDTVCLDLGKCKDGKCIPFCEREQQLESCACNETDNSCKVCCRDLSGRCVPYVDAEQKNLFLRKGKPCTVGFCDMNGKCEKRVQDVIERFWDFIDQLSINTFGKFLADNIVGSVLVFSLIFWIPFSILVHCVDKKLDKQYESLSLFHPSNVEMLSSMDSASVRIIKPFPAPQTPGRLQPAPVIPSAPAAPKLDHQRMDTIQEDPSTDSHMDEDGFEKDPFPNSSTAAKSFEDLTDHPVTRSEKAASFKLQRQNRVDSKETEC

Take `CC#CCOc1ccc(S(=O)(=O)C(C(=O)NO)C2CCSCC2)cc1` (stereo not given): the IC50 (commonly the concentration that gives 50% inhibition) is > 10000 nM in test [1], > 10 µM against Interstitial collagenase [2], 113 nM in [3] and > 10000 nM on Collagenase 3 [4]. Moreover, testing at 3 µM in the test on THP-1 gave an inhibition of 15%.
With `CCC#CCOc1ccc(S(=O)(=O)C2(C(=O)NO)CCN(Cc3ccc(Br)cc3)CC2)cc1`, the inhibition (as a rule, the percentage by which the read-out fell short of the control) came to 51% against Interstitial collagenase [5], 41% in [6] and 40% on Collagenase 3 [7]. In the test with THP-1, testing at 3 µM gave an inhibition of 0%.
Take `CCCCOc1ccc(S(=O)(=O)C2(C(=O)NO)CCN(Cc3ccc(Br)cc3)CC2)cc1`: the half-inhibitory concentration (IC50) in test [1] was 10 nM; at Interstitial collagenase [2], 3.96 µM; in test [3], 72 nM; on Collagenase 3 [4] it was 5 nM. In the test on THP-1, this compound showed an inhibition at 3 µM of 6%.
For the compound `CC#CCOc1ccc([S@@+]([O-])[C@@H](CCCCCC)C(=O)NO)cc1`, the IC50 in [1] worked out at 1500 nM; against Interstitial collagenase [2] it was 3 µM; in test [3], 4 nM; on Collagenase 3 [4], 900 nM. The same compound registered an inhibition at 3 µM in the test on THP-1 of 67%.
Take `CC#CCOc1ccc(S(=O)(=O)C2(C(=O)NO)CCN(Cc3ccc(Cl)cc3)CC2)cc1`: the inhibition at Interstitial collagenase [5] amounted to 52%; in test [6], 52%; at Collagenase 3 [7], 56%. Also, the inhibition at 3 µM in the test with THP-1 was found to be 66%. For the same compound, the outcome in the test with Mus musculus [8] was inactive. In addition, the inhibition in vivo (as a rule, the percentage by which the read-out fell short of the control) at 100 mg/kg stood at 61% in the test on Mus musculus [9] and 23% in the test on Mus musculus [10].
On to `CC#CCOc1ccc(S(=O)(=O)C2(C(=O)NO)CCN(CC)CC2)cc1`, for which the values for the inhibition (at Interstitial collagenase [5]; in test [6]) were 44% and 31%, respectively. This compound registered an inhibition at 3 µM in the test with THP-1 of 35%. This compound also registered a half-inhibitory concentration (IC50) in [3] of 80 nM.
As for `CCCCCC#CCOc1ccc(S(=O)(=O)C2(C(=O)NO)CCN(Cc3ccc(Br)cc3)CC2)cc1`, the inhibition was 33% against Interstitial collagenase [5], 59% in test [6] and 60% against Collagenase 3 [7]. This compound also registered an inhibition at 3 µM with THP-1 of 0%.
On to `CC#CCOc1ccc(SC2(C(=O)NO)CCN(C(=O)OC(C)(C)C)CC2)cc1`, for which the inhibition in test [11] is 38%; on Interstitial collagenase [5], 24%; in test [6] it was 25%. Further, 3 µM produced 0% inhibition in the test with THP-1.
Regarding `CC#CCOc1ccc(S(=O)(=O)C(C(=O)NO)C2CCN(C(=O)C3CC3)CC2)cc1` (stereo not given), the IC50 in test [1] was > 10000 nM; against Interstitial collagenase [2], > 10 µM; in test [3] it was 54 nM; against Collagenase 3 [4] it was > 10000 nM. The compound also gave an inhibition at 3 µM in the test on THP-1 of 71%.
Turning to `CC#CCOc1ccc(S(=O)(=O)C(CCCCCC)C(=O)NO)cc1` (stereo not given), the IC50 in [1] was 2500 nM; on Interstitial collagenase [2] it was > 10 µM; in test [3] it was 75 nM; against Collagenase 3 [4], 500 nM. In addition, the inhibition at 3 µM in the test with THP-1 was 6%.
With `CC#CCOc1ccc([S@+]([O-])[C@H](CCCCCC)C(=O)NO)cc1`, the IC50 in [1] came out at 1000 nM; against Interstitial collagenase [2], 3.2 µM; in [3], 12 nM; against Collagenase 3 [4], 150 nM. Moreover, the inhibition at 3 µM in the test with THP-1 came to 35%.
`CCCCCCC(Sc1ccc(OC)cc1)C(=O)NO` (stereo not given): the inhibition against Interstitial collagenase [5] was found to be 9%; in test [6] it was 67%; against Collagenase 3 [7], 55%.
Consider `CC#CCOc1ccc(S(=O)(=O)N2CCSC(C)(C)[C@@H]2C(=O)NO)cc1`, for which the outcome in the test with Mus musculus [12] was inactive. The compound further showed an inhibition in vivo at 10 mg/kg in the test on Mus musculus [13] of 80%.
As for `CC#CCOc1ccc(SC2(C(=O)OCC)CCN(C(=O)OC(C)(C)C)CC2)cc1`, the inhibition came out at 67% in test [11], 26% against Interstitial collagenase [5], 21% in [6] and 32% against Collagenase 3 [7]. Moreover, in the test on THP-1, the inhibition at 3 µM amounted to 0%.
Take `CC#CCOc1ccc(S(=O)(=O)C(C(=O)NO)C2CC[S+]([O-])CC2)cc1` (stereo not given): the IC50 was > 10000 nM in test [1], > 10 µM against Interstitial collagenase [2], 39 nM in [3] and > 10000 nM at Collagenase 3 [4]. Also, the inhibition at 3 µM in the test with THP-1 is 14%.
In the case of `C#CCOc1ccc(S(=O)(=O)C2(C(=O)NO)CCN(Cc3ccccc3)CC2)cc1`, the IC50 stood at 18 nM in test [1], 0.096 µM on Interstitial collagenase [2], 69 nM in test [3] and 7 nM against Collagenase 3 [4]. This compound displayed an inhibition at 3 µM in the test with THP-1 of 0%.
With `CC#CCOc1ccc([S@@](=O)[C@H](C(=O)NO)c2ccc(OC)cc2)cc1`, the half-inhibitory concentration (IC50) in [1] was > 10000 nM; against Interstitial collagenase [2], > 10 µM; in test [3] it was 48 nM; against Collagenase 3 [4] it was > 10000 nM. This compound came in with an inhibition at 3 µM in the test with THP-1 of 12%.
With `CC#CCOc1ccc(S(=O)(=O)C2(C(=O)NO)CCN(Cc3ccc(OC)cc3)CC2)cc1`, the result in the test on Mus musculus [8] was inactive. Moreover, the inhibition in vivo at 100 mg/kg came out at 91% in the test on Mus musculus [9] and 24% in the test with Mus musculus [10].
As for `CC#CCOc1ccc(S(=O)(=O)C(C(=O)NO)c2ccccc2)cc1` (stereo not given), the IC50 turned out to be 124 nM in [1], 4.57 µM against Interstitial collagenase [2], 94 nM in test [3] and 68 nM at Collagenase 3 [4]. In the test with THP-1, this compound returned an inhibition at 3 µM of 68%.
In the case of `O=C(NO)C1(S(=O)(=O)c2ccc(OCC#CCN3CCOCC3)cc2)CCN(Cc2ccc(Br)cc2)CC1`, the inhibition was found to be 16% against Interstitial collagenase [5], 20% in test [6] and 63% against Collagenase 3 [7]. The same compound had an inhibition at 3 µM with THP-1 of 0%.
As for `CC#CCOc1ccc([S@@](=O)[C@H](C(=O)NO)c2ccccc2)cc1`, the IC50 in test [1] is > 10000 nM; at Interstitial collagenase [2], > 10 µM; in [3] it was 74 nM; on Collagenase 3 [4], > 10000 nM. The compound further gave an inhibition at 3 µM with THP-1 of 4%.
On to `CC#CCOc1ccc(S(=O)(=O)C(C(=O)NO)C2CCN(C(=O)c3ccccc3)CC2)cc1` (stereo not given), for which the IC50 was > 10000 nM in test [1], > 10 µM against Interstitial collagenase [2], 233 nM in test [3] and > 10000 nM against Collagenase 3 [4]. In the test on THP-1, the inhibition at 3 µM stood at 28%.

Values taken from ChEMBL document CHEMBL1149252, “Synthesis and structure-activity relationships of 4-alkynyloxy phenyl sulfanyl, sulfinyl, and sulfonyl alkyl hydroxamates as tumor necrosis factor-alpha converting enzyme and matrix metalloproteinase inhibitors” (J Med Chem, 2004).
